In ChEMBL document CHEMBL3044755, “5-Methyl-1,2,3-thiadiazoles synthesized via ugi reaction and their fungicidal and antiviral activities” (J Agric Food Chem, 2010):

Assays:
Format in all cases: functional
[1] = system: Mycosphaerella arachidis; experiment: Fungicidal activity against Mycosphaerella arachidis at 50 ug/ml by growth inhibition method; settings: read-out: GI
Summary of the method: (§1)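 Mycelial growth inhibition on potato dextrose agar. The panel covered Alternaria solani, Botrytis cinerea, Cercospora arachidicola, C. beticola, Colletotrichum lagenarium, Fusarium oxysporum, Gibberella zeae, Puccinia triticina, Phytophthora infestans, Physalospora piricola, Pellicularia sasakii and Rhizoctonia solani.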

[2] = system: Phytophthora infestans; experiment: Fungicidal activity against Phytophthora infestans at 50 ug/ml by growth inhibition method; settings: read-out: GI; summary of the method: as §1
[3] = system: Fusarium graminearum; experiment: Fungicidal activity against Fusarium graminearum at 50 ug/ml by growth inhibition method; settings: read-out: GI; summary of the method: as §1
[4] = system: Rhizoctonia solani; experiment: Fungicidal activity against Rhizoctonia solani at 50 ug/ml by growth inhibition method; settings: read-out: GI; summary of the method: as §1
[5] = system: Botryosphaeria berengeriana; experiment: Fungicidal activity against Botryosphaeria berengeriana at 50 ug/ml by growth inhibition method; settings: read-out: GI; summary of the method: as §1
[6] = system: Colletotrichum lagenaria; experiment: Fungicidal activity against Colletotrichum lagenaria at 50 ug/ml by growth inhibition method; settings: read-out: GI; summary of the method: as §1
[7] = system: Tobacco mosaic virus; experiment: In vitro antiviral activity against Tobacco mosaic virus (TMV) infected tobacco leaves at 100 ug/ml
[8] = system: Puccinia triticina; experiment: Fungicidal activity against Puccinia triticina at 50 ug/ml by growth inhibition method; settings: read-out: GI; summary of the method: as §1
[9] = system: Cercospora beticola; experiment: Fungicidal activity against Cercospora beticola at 50 ug/ml by growth inhibition method; settings: read-out: GI; summary of the method: as §1
[10] = system: Thanatephorus cucumeris; experiment: Fungicidal activity against Thanatephorus cucumeris at 50 ug/ml by growth inhibition method; settings: read-out: GI; summary of the method: as §1
[11] = system: Alternaria solani; experiment: Fungicidal activity against Alternaria solani at 50 ug/ml by growth inhibition method; settings: read-out: GI; summary of the method: as §1
[12] = system: Tobacco mosaic virus; experiment: In vitro antiviral activity against Tobacco mosaic virus (TMV) infected tobacco leaves at 500 ug/ml

| SMILES | inhibition of growth at 50 µg/mL [1] [%] | inhibition of growth at 50 µg/mL [2] [%] | inhibition of growth at 50 µg/mL [3] [%] | inhibition of growth at 50 µg/mL [4] [%] | inhibition of growth at 50 µg/mL [5] [%] | inhibition of growth at 50 µg/mL [6] [%] | inhibition at 100 µg/mL [7] [%] | inhibition of growth at 50 µg/mL [8] [%] | inhibition of growth at 50 µg/mL [9] [%] | inhibition of growth at 50 µg/mL [10] [%] | inhibition of growth at 50 µg/mL [11] [%] | inhibition at 500 µg/mL [12] [%] |
| --- | --- | --- | --- | --- | --- | --- | --- | --- | --- | --- | --- | --- |
| Cc1ccc(N(C(=O)c2nnsc2C)C(C(=O)NC2CCCCC2)c2ccc(Cl)cc2)cc1F (stereo unspecified) | 18 | 6 | 0 | 22 | 0 | 0 | 8 | 0 | 13 | 0 | 0 | 14 |
| Cc1ccc(N(C(=O)c2nnsc2C)C(C(=O)NC2CCCCC2)c2ccccc2Cl)cc1F (stereo unspecified) | 0 | 25 | 45 | 22 | 0 | 0 | 16 | 0 | 0 | 0 | 0 | 53 |
| Cc1ccc(N(C(=O)c2nnsc2C)C(C(=O)NC2CCCCC2)c2cccc(F)c2)cc1F (stereo unspecified) | 27 | 44 | 9 | 2 | 8 | 43 | 52 | 0 | 25 | 11 | 50 | 30 |
| Cc1ccc(N(C(=O)c2nnsc2C)C(C(=O)NC2CCCCC2)c2ccccc2F)cc1F (stereo unspecified) | 55 | 50 | 73 | 59 | 0 | 57 | 33 | 0 | 25 | 0 | 63 | 58 |
| Cc1ccc(N(C(=O)c2nnsc2C)C(C(=O)NC2CCCCC2)c2ccc(C(F)(F)F)cc2)cc1F (stereo unspecified) | 0 | 0 | 9 | 22 | 0 | 14 | 27 | 0 | 0 | 0 | 0 | 36 |
| Cc1ccc(N(C(=O)c2nnsc2C)C(C(=O)NC2CCCCC2)c2cccc(C(F)(F)F)c2)cc1F (stereo unspecified) | 27 | 25 | 14 | 22 | 0 | 29 | 35 | 0 | 25 | 13 | 25 | 72 |
| Cc1ccc(N(C(=O)c2nnsc2C)C(C(=O)NC2CCCCC2)c2ccccc2C(F)(F)F)cc1F (stereo unspecified) | 0 | 25 | 0 | 4 | 0 | 14 | 31 | 0 | 25 | 0 | 44 | 20 |
| Cc1ccc(C(C(=O)NC2CCCCC2)N(C(=O)c2nnsc2C)c2ccc(C)c(F)c2)cc1 (stereo unspecified) | 27 | 25 | 0 | 2 | 8 | 14 | 21 | 0 | 25 | 15 | 0 | 53 |
| Cc1ccc(N(C(=O)c2nnsc2C)C(C(=O)NC2CCCCC2)c2ccccc2C)cc1F (stereo unspecified) | 0 | 44 | 0 | 22 | 0 | 29 | 13 | 0 | 25 | 0 | 38 | 35 |
| Cc1ccc(N(C(=O)c2nnsc2C)C(C(=O)NC2CCCCC2)c2ccc(O)cc2)cc1F (stereo unspecified) | 45 | 25 | 14 | 22 | 0 | 36 | 9 | 0 | 25 | 0 | 13 | 34 |
| Cc1cccc(C(C(=O)NC(C)C)N(C(=O)c2nnsc2C)c2ccc(C)c(F)c2)c1 (stereo unspecified) | 9 | 13 | 0 | 0 | 0 | 0 | 14 | 0 | 25 | 0 | 0 | 35 |
| Cc1ccc(N(C(=O)c2nnsc2C)C(C(=O)NC(C)C)c2ccccc2C)cc1F (stereo unspecified) | 36 | 31 | 27 | 22 | 0 | 50 | 36 | 0 | 0 | 0 | 56 | 55 |
| Cc1ccc(N(C(=O)c2nnsc2C)C(C(=O)NC(C)C)c2cccc(O)c2)cc1F (stereo unspecified) | 0 | 38 | 0 | 2 | 0 | 14 | 4 | 0 | 11 | 0 | 0 | 20 |
| Cc1ccc(N(C(=O)c2nnsc2C)C(C(=O)NC(C)C)c2ccccc2O)cc1F (stereo unspecified) | 0 | 0 | 50 | 26 | 19 | 50 | 27 | 0 | 0 | 41 | 0 | 56 |
| Cc1ccc(N(C(=O)c2nnsc2C)C(C(=O)NC2CCCCC2)c2ccccc2)cc1F (stereo unspecified) | 18 | 38 | 27 | 0 | 69 | 0 | 51 | 0 | 0 | 65 | 25 | 71 |
| Cc1ccc(N(C(=O)c2nnsc2C)C(C(=O)NC2CCCCC2)c2ccc([N+](=O)[O-])cc2)cc1F (stereo unspecified) | 45 | 50 | 0 | 2 | 0 | 14 | 8 | 0 | 25 | 0 | 0 | 70 |
| Cc1ccc(N(C(=O)c2nnsc2C)C(C(=O)NC2CCCCC2)c2cccc([N+](=O)[O-])c2)cc1F (stereo unspecified) | 0 | 44 | 0 | 4 | 0 | 0 | 9 | 0 | 25 | 0 | 0 | 57 |
| Cc1ccc(N(C(=O)c2nnsc2C)C(C(=O)NC2CCCCC2)c2ccccc2[N+](=O)[O-])cc1F (stereo unspecified) | 27 | 50 | 0 | 9 | 12 | 0 | 5 | 0 | 25 | 0 | 0 | 11 |
